# Tests used:
# Conditions in all cases: in vivo
# [1] = Drug excretion in urine of human treated with [14C]sunitinib at 50 mg, po administered as single dose by liquid scintillation counting
# [2] = Drug excretion in feces of female cynomolgus monkey treated with [14C]sunitinib at 6 mg/kg, po administered as single dose by liquid scintillation counting; format: ADME, organism-based, Macaca fascicularis; design: dose 6 mg/kg, dosed compound name [14C]Sunitinib, route oral
# Procedure, shortened: (§1)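 Cynomolgus monkeys given one oral gavage dose of [14C]sunitinib L-malate, 6 mg/kg (37 µCi/kg). Urine collected at 0-4, 4-8 and 8-24 h, feces at 0-8 and 8-24 h, then both daily to 14 days; samples stored at -80 °C. Duplicate urine aliquots counted by liquid scintillation; homogenized feces combusted before counting.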
# [3] = Drug excretion in urine of female Sprague-Dawley rat treated with [14C]sunitinib at 15 mg/kg, po administered as single dose by liquid scintillation counting; format: ADME, organism-based; design: dose 15 mg/kg, dosed compound name [14C]Sunitinib, route oral
# Procedure, shortened: (§2)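 Female and male rats given one oral gavage dose, 15 mg/kg free base equivalents (50 µCi/kg). Urine and feces collected on dry ice, protected from light, over 0-4, 4-8 and 8-24 h, then daily to 72 h. Urine aliquots counted by liquid scintillation; homogenized feces combusted in oxygen before counting. Counts 5 min, external quench correction.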
# [4] = Drug excretion in urine of male Sprague-Dawley rat treated with [14C]sunitinib at 15 mg/kg, po administered as single dose by liquid scintillation counting; format: ADME, organism-based; design: dose 15 mg/kg, dosed compound name [14C]Sunitinib, route oral
# Procedure, shortened: as §2
# [5] = Drug excretion in urine of male cynomolgus monkey treated with [14C]sunitinib at 6 mg/kg, po administered as single dose by liquid scintillation counting; format: ADME, organism-based, Macaca fascicularis; design: dose 6 mg/kg, dosed compound name [14C]Sunitinib, route oral
# Procedure, shortened: as §1
# [6] = Drug excretion in urine of female cynomolgus monkey treated with [14C]sunitinib at 6 mg/kg, po administered as single dose by liquid scintillation counting; format: ADME, organism-based, Macaca fascicularis; design: dose 6 mg/kg, dosed compound name [14C]Sunitinib, route oral
# Procedure, shortened: as §1
# [7] = Drug excretion in urine of female Sprague-Dawley rat treated with [14C]sunitinib at 5 mg/kg, iv administered as single dose by liquid scintillation counting; format: ADME, organism-based; design: dose 5 mg/kg, dosed compound name [14C]Sunitinib, route intravenous
# Procedure, shortened: (§3)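 Five female rats given a single tail-vein bolus of [14C]sunitinib L-malate, 5 mg/kg free base equivalents (50 µCi/kg). Urine and feces collected over 0-72 h into dry-ice cooled containers. Urine counted directly by liquid scintillation; feces homogenized and combusted in oxygen before counting. Expired air also monitored.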
# [8] = Drug excretion in feces of male cynomolgus monkey treated with [14C]sunitinib at 6 mg/kg, po administered as single dose by liquid scintillation counting; format: ADME, organism-based, Macaca fascicularis; design: dose 6 mg/kg, dosed compound name [14C]Sunitinib, route oral
# Procedure, shortened: as §1
# [9] = Drug excretion in feces of human treated with [14C]sunitinib at 50 mg, po administered as single dose by liquid scintillation counting
# [10] = Drug excretion in feces of female Sprague-Dawley rat treated with [14C]sunitinib at 15 mg/kg, po administered as single dose by liquid scintillation counting; format: ADME, organism-based; design: dose 15 mg/kg, dosed compound name [14C]Sunitinib, route oral
# Procedure, shortened: as §2
# [11] = Drug excretion in feces of female Sprague-Dawley rat treated with [14C]sunitinib at 5 mg/kg, iv administered as single dose by liquid scintillation counting; format: ADME, organism-based; design: dose 5 mg/kg, dosed compound name [14C]Sunitinib, route intravenous
# Procedure, shortened: as §3
# [12] = Drug excretion in feces of male Sprague-Dawley rat treated with [14C]sunitinib at 15 mg/kg, po administered as single dose by liquid scintillation counting; format: ADME, organism-based; design: dose 15 mg/kg, dosed compound name [14C]Sunitinib, route oral
# Procedure, shortened: as §2
Compound,Compound recovery [2] [%],Compound recovery [8] [%],Compound recovery [9],further results
CC[N+]([O-])(CC)CCNC(=O)c1c(C)[nH]c(/C=C2\C(=O)Nc3ccc(F)cc32)c1C,2.6,3.2,–,Compound recovery [1]: metabolite_not_detected; Compound recovery [3]: 1.5%; Compound recovery [4]: 0.3%; Compound recovery [5]: < 0.1%; Compound recovery [6]: 0.2%; Compound recovery [7]: 0.7%
Cc1[nH]c(/C=C2\C(=O)Nc3ccc(F)cc32)c(C)c1C(=O)NCC(=O)O,6.2,6.3,metabolite_not_detected,–
CCNCC(O)NC(=O)c1c(C)[nH]c(/C=C2\C(=O)Nc3ccc(F)cc32)c1C (centres undefined),0.8,1,metabolite_not_detected,–
Cc1[nH]c(/C=C2\C(=O)Nc3ccc(F)cc32)c(C)c1C(=O)NCCN,0.8,1,metabolite_not_detected,Compound recovery [10]: 1.7%; Compound recovery [11]: 1.1%
CCN(CC)CCNC(=O)c1c(C)[nH]c(/C=C2\C(=O)Nc3ccc(O)cc32)c1C,5.9,6.3,–,Compound recovery [10]: 3.5%; Compound recovery [11]: 6.1%; Compound recovery [12]: 4.3%
CCN(CC)CCNC(=O)c1c(C)[nH]c(CC2C(=O)Nc3ccc(F)cc32)c1C (centres undefined),1,1.5,metabolite_not_detected,–
CCNCCNC(=O)c1c(C)[nH]c(C=C2C(=O)Nc3ccc(F)cc32)c1C (mixture of isomers),29.3,30.7,–,–

# — ChEMBL document CHEMBL3525900, “Pharmacokinetics, distribution, and metabolism of [14C]sunitinib in rats, monkeys, and humans” (Drug Metab Dispos, 2012)
